# In the library only some 2.6% were active in any assay of this set; here they are far more common.
# dFosB act: enhances mouse delta FosB homodimer DNA binding; AID 493131; purified delta FosB, TAMRA-CDK5 oligo fluorescence polarization; percent of positive-control signal above neutral wells; 340,000 tested, 0.99% active; activation, % at 25 µM;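 active = mean activation above about 17%, with every replicate also reaching it, limit read from the data, passing the limit was not always enough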
# Target sequence (P13346 whole entry, looked up): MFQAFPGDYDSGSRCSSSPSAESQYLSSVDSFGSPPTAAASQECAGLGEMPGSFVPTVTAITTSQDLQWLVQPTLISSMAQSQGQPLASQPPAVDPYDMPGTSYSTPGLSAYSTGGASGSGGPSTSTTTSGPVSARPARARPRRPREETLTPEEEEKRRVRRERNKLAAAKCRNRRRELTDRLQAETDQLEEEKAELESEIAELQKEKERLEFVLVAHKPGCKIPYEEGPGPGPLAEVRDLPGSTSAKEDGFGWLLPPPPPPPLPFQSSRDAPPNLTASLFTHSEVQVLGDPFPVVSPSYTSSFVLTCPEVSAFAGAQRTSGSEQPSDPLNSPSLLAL
# PvdQ inh: blocks Pseudomonas aeruginosa PvdQ acylase activity. purified PvdQ acylase, fluorescence plate reader. inhibition, % at 10 µM. 340,000 tested, 0.063% active. AID 488965; in the data active = inhibition above about 30%, passing the limit was not always enough;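 note: 0% = vehicle neutral wells and 100% = reference inhibitor wells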
# rRNA inh HTS: selective bacterial rRNA inhibition in E. coli; E. coli WT GFP vs humanized-ribosome RFP mutants, fluorescence, 24 h; active compounds read low; DMSO median 0, no signal -100; GFP signal change (wild-type ribosome), % (concentration not given with the values); 350,000 tested, 1.6% active;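 active = significant combined selectivity score with lowered wild-type GFP, culture density cut under 30%, mutant RFP and density less affected; inactive = any of these conditions unmet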
# XiGFP reactiv: X-chromosome reactivation activator. activation, % at 7.58 µM. XiGFP mouse fibroblasts, % GFP-positive cells imaging, 3 d; cells co-treated with 5-aza-dC sensitizer; scaled so ellipticine positive control = 100%. 360,000 tested, 0.055% active;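 active = mean normalized replicate activation at least 10% and every replicate at or above 10%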;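 note: 0% = median of on-plate neutral control wells and 100% = ellipticine 6 µM median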
#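 Assay system – SV40-immortalized XiGFP fibroblast cells, line 68-5-11 · Buffer or medium – DMEM supplemented with 5-aza-dC as sensitizing agent · Dosing – one concentration, pinned · Benchmarks – positive control ellipticine, 6 µM final · Times – 3 days compound exposure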
# SR-BI HDL uptake: inhibitors of mouse SR-BI mediated HDL lipid uptake; AID 488896; 320,000 tested, 0.96% active; inhibition, % at 12.5 µM; ldlA[mSR-BI] CHO cells, DiI-HDL uptake fluorescence, 3 h; Q61009;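 active = mean replicate inhibition of at least 70% and a set share of replicates each scoring 70 or more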;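 note: 0% = median of neutral control wells and 100% = median of positive control wells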
# SR-BI uptake up: activators of SR-BI mediated HDL lipid uptake. AID 504775. activation, % at 12.5 µM. CHO ldlA[mSR-BI] cells, DiI-HDL uptake fluorescence, 3 h; 100 = double the neutral-control signal. 320,000 tested, 0.096% active;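 active = mean replicate activation of at least 60% and every replicate at or above 60%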;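 note: 0% = median plate neutral-control signal and 100% = twice that signal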
#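 system = CHO ldlA[mSR-BI] cells, LDL receptor-null, SR-BI overexpressing | medium = Ham's F12 with 0.5% BSA, HEPES 25 mM, pH 7.4 | probe or stimulus = DiI-HDL 10 µg/mL | compound dosing = single-point compound dose | incubation = compound exposure 3 h, 37 °C | technique = DiI fluorescence, bottom read | read-out = cell-associated DiI fluorescence as measure of HDL uptake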
# * marks the source's active call; other numbers are inactive results; . = no result shown.
SMILES,dFosB act,PvdQ inh,rRNA inh HTS,XiGFP reactiv,SR-BI HDL uptake,SR-BI uptake up
O=C/C=C/c1c(-c2ccccc2)cc2oc3ccccc3cc1-2,-8,-6,14,0,100*,-100
C[C@H](CO)N1C[C@H](C)[C@@H](CN(C)Cc2cccc(F)c2)Oc2ncc(C#CCc3ccccc3)cc2C1=O,.,.,-35*,-1,.,.
OC(COc1ccccc1)Cn1c2ccccc2c2ccccc21 (configuration not stated),-4,-9,.,0,.,.
COC(=O)c1cc(NC(=O)CC2Oc3ccccc3NC2=O)cc(C(=O)OC)c1 (configuration not stated),-17,-6,6,0,24,-24
CC(C)(C)SCCNS(=O)(=O)c1ccc(Cl)cc1,-5,-4,-34,0,-32,32
CSc1nc2ccc(NS(=O)(=O)c3ccc(Br)s3)cc2s1,-3,4,-44*,0,-6,6
Cc1cccc(N2CC(C(=O)Nc3cccc(S(=O)(=O)N4CCCCC4)c3)CC2=O)c1C (configuration not stated),-16,-7,-25*,0,18,.
CCOC(=O)c1c(NC(=O)c2ccccc2N(C)S(=O)(=O)c2ccccc2)sc2c1CCCC2,-2,1,1,0,29,-29
COc1cccc(NC(=O)C2CCC(CNS(=O)(=O)c3cccs3)CC2)c1 (configuration not stated),4,13,-21*,0,21,-21
CSc1ccccc1NC(=O)Nc1cccc(Cl)c1,-5,22,-28*,.,65,-65
O=C(COc1ccccc1[N+](=O)[O-])Nc1ccc2oc(=O)ccc2c1,-3,-14,3,0,-8,8
CN(Cc1ccccc1)C(=O)c1cccc(NC(=O)Cc2ccc(NC(=O)C3CCN(C(=O)C4CCC4)CC3)cc2)c1,-9,-17,4,0,92*,-92
Cc1ccc(N=Nc2c(N)n[nH]c2N)cc1,0,-5,6,0,-13,13
COc1cc(OC)c(C(=O)NCC(c2cccs2)N(C)C)cc1OC (configuration not stated),-5,-4,.,.,-4,4
S=C(Nc1ccc(N2CCOCC2)cc1)Nc1ccc2snnc2c1,-18,-2,-20*,0,19,-19
CCCCCCCCOC(=O)C[N+](C)(C)C/C=C(/C)Cl,2,-8,-35*,0,-28,28
C[C@@H]1CN([C@@H](C)CO)C(=O)Cc2cc(NS(C)(=O)=O)ccc2O[C@H]1CN(C)C(=O)NC1CCCCC1,.,.,2,0,.,.
COC(=O)[C@]1(C)N[C@H](CN(C)S(=O)(=O)c2ccc(C(C)(C)C)cc2)[C@@H]2C(=O)N(C)C(=O)[C@@H]21,-4,-7,-25*,0,-9,9
CCN1/C(=C\c2ccc3cc(C)ccc3[n+]2CC)Sc2cc(C)c(C)cc21,1,-6,9,77*,85*,-85
O=C(/C=C/c1ccc([N+](=O)[O-])cc1)c1ccccc(=O)c1O,-7,-2,-14*,1,20,-20
Nc1nonc1-n1nnc(C(=O)N/N=C/c2c(F)cccc2Cl)c1-c1ccc2c(c1)OCO2,4,-8,6,0,31,-31
CCN(c1ccccc1)S(=O)(=O)c1ccc(OC)c(OC)c1,4,-16,-18*,.,10,-10
COCCCn1c(SCc2ccccc2)nc2cc(OC)c(OC)cc2c1=N,-10,-14,.,.,23,-23
O=C(C[n+]1cc(-c2ccc(Br)cc2)n2c1CCCCC2)c1ccccc1,7,0,-50,0,-4,4
CN(C)CCCNc1ccc(-c2cc(Nc3cccc(Cl)c3)ncn2)cn1,39*,-7,-20*,0,-12,12
SMILES,dFosB act,PvdQ inh,rRNA inh HTS,XiGFP reactiv,SR-BI HDL uptake,SR-BI uptake up
O=C(c1cc(F)ccc1F)C1CCCN(C(=O)CSc2ccccn2)C1 (configuration not stated),-1,-4,-13,0,-19,19
Cc1ccccc1-c1cnn(-c2cccc([N+](=O)[O-])c2)c1N,-10,-13,-46*,0,55,-55
Cc1cccc2sc(N(CCCN(C)C)C(=O)c3ccc(C(=O)c4ccccc4)cc3)nc12,-29,-7,-60,0,3,-3
O=C(Nc1ncc(Cc2cccc(Cl)c2)s1)c1cccs1,0,-8,.,.,4,-4
CN(CCO)CC(O)Cn1cnc2c1c(=O)n(C)c(=O)n2C (configuration not stated) (tested in a mixture with another compound),8,-3,.,.,-20,20
COc1c(OC(C)=O)ccc(/C=C/c2ccc3cccc(OC)c3n2)c1[N+](=O)[O-],-12,14,.,0,53,-53
CCOC(=O)c1c(CS(=O)(=O)c2ccccc2)n(C)c2cc(Br)c(O)cc12,-1,-1,-19*,0,-20,20
O=C(N/N=C/c1ccco1)c1cc(-c2ccc(Cl)s2)[nH]n1,-4,-2,-26*,0,20,-20
CC(C)C(=O)N1CCN(c2ccccc2NC(=S)NC(=O)c2ccco2)CC1,-4,1,3,0,81*,-81
O=C(NNC(=S)NC(=O)c1ccccc1[N+](=O)[O-])c1ccc(Cl)cc1Cl,-8,-9,-29,0,0,0
COC(=O)c1cc(S(=O)(=O)NCc2ccc(S(N)(=O)=O)cc2)oc1C,-4,-13,1,0,11,-11
COc1c2c(cc3oc(=O)c4c5ccc(O)cc5oc4c13)OC(C)(C)CC2,6,1,.,.,89*,-89
CSc1ccc(CN2CCN(C3CCCC3)C(CCO)C2)cc1 (configuration not stated),-9,6,28,0,4,-4
O=C(Nc1ccc(F)cc1)Nc1ccc(N2CCCC2)c(S(=O)(=O)Nc2ccccc2Cl)c1,-7,2,.,1,87*,-87
Cc1ccc(NC(=O)NNC(=O)c2cc3ccccc3cc2O)cc1,93*,-12,7,0,37,.
Cc1ccc(S(=O)(=O)N(C)C[C@H]2Oc3c(NC(=O)C4CC4)cccc3C(=O)N([C@@H](C)CO)C[C@H]2C)cc1,.,.,-4,-1,.,.
COc1cccc(S(=O)(=O)Nc2ccc3c(c2)C(=O)N(C)C[C@@H](OC)[C@@H](C)CN(Cc2ccccc2F)[C@H](C)CO3)c1,.,.,-5,0,.,.
C=CCN1C(=O)C(Cc2cccc(Cl)c2)SC1=Nc1ccc(C(=O)O)cc1 (configuration not stated),-2,-14,-19,0,-63,63*
O=c1[nH]c2ccccc2cc1CN(Cc1cccnc1)S(=O)(=O)c1ccc([N+](=O)[O-])cc1,-4,-1,-21*,0,-24,24
COc1ccc(COc2cc(-c3cccc(OC)c3)nc3ccc(NC(=O)c4ccc(C)cc4)cc23)cc1,0,-13,14,0,72*,-72
COc1ccccc1Nc1ccc(Nc2ccccc2OC)nn1,-2,-13,.,0,81*,-81
CC(=O)C1=C(C)N(Cc2ccccc2)C(=O)N[C@@H]1c1cccc(C(F)(F)F)c1,3,-7,-21*,0,-10,10
COc1cc(NC(=O)CSCC(=O)Nc2cccc(C(F)(F)F)c2)c(Cl)cc1Cl,-12,5,-31*,.,-10,10

# Screens deposited in PubChem BioAssay by Broad Institute.
